High-throughput results deposited in PubChem BioAssay by Johns Hopkins Ion Channel Center.
RGS4 act = RGS4 potentiation or activation; HEK293 M3R/inducible RGS4, carbachol calcium flux Fluo4; stronger effect = lower value; B-score at 10 µM; 0.92% of 310,000 active;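 active = B-score of the integrated calcium signal more than 4 SD below the library mean, with starting fluorescence not abnormally high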;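 also: negative B-score means reduced calcium response which marks RGS4 activation or potentiation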
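test system = M3R-expressing HEK293 line, RGS4 induced by doxycycline | probe or stimulus = carbachol at ECmax as muscarinic agonist stimulus | timing = dye loading 30 min 37 °C, buffer rest 30 min RT | signal = calcium dye Fluo4 fluorescence | evaluation = B score from integrated fluorescence ratio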
RGS4 block = inhibitors of human RGS4; B-score at 10 µM; P49798; 0.45% of 310,000 active; AID 463165; HEK293 M3R/RGS4 inducible, Fluo-4 calcium flux; stronger effect = higher value; triggered by carbachol at its EC20;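 active = B-score, a plate-corrected calcium signal, over three deviations above library mean, with baseline fluorescence within five deviations of library mean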;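 also: RGS4 expression induced by doxycycline in cells with stable M3 receptor; B-score is computed from the integrated fluorescence ratio over baseline after carbachol; higher B-score means a larger calcium signal and so more RGS4 inhibition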
Target sequence (P49798 whole entry, looked up): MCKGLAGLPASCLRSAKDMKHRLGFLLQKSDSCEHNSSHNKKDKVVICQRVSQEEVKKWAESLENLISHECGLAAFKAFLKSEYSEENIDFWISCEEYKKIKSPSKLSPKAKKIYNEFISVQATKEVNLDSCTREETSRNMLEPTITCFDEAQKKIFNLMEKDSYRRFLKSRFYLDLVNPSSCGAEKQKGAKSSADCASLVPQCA
MrgX1 agonist = activates human MrgX1 receptor signaling | MrgX1-HEK293 cells, Fluo-4 calcium fluorescence, agonist mode; stronger effect = higher value | B-score at 10 µM | 0.44% of 310,000 active | AID 588627;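 active = calcium response B-score plate-corrected fluorescence ratio at least 3 library SD, with starting fluorescence B-score inside 5 SD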
Target sequence (Q96LB2 whole entry, looked up): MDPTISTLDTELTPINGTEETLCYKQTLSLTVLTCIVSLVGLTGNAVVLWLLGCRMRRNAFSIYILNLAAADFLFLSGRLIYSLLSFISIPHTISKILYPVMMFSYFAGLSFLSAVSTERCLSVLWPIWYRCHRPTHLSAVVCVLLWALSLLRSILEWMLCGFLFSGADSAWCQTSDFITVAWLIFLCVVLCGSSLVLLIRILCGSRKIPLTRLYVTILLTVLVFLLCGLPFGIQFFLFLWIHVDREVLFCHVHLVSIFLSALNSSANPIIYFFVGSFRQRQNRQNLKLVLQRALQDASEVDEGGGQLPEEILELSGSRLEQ
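Assay system: stable human MrgX1 HEK293 cell line. Quantity: 15,000 cells per well. Schedule: cells plated overnight, dye loaded 0.5 h 37 °C, 0.5 h room temperature. Detection: Fluo-4 NW calcium-flux fluorescence, kinetic read. Read-out basis: peak-minus-minimum fluorescence over baseline, converted to B scores. Control set: positive and negative control wells on each plate.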
MrgX1 antag = blocks BAM8-22 activation of human MrgX1 receptor; 1.3% of 310,000 active; B-score at 10 µM; Q96LB2; MRGX1-HEK293 calcium flux, Fluo-4, BAM8-22 antagonism; stronger effect = lower value; AID 588676;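 active = calcium-response B-score plate-corrected more than 3 library SD below zero, starting fluorescence within 5 deviations, no agonist response on first addition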;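 also: peak minus trough fluorescence over baseline after final BAM8-22 challenge near maximal dose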
MrgX1 allo act = human MrgX1 positive allosteric modulation, primary screen | AID 588675 | MrgX1-HEK293, Fluo-4 calcium flux, FDSS; stronger effect = higher value | Q96LB2 | B-score at 10 µM | 0.63% of 310,000 active;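 active = plate-corrected calcium response at least 3 library SD above typical, normal starting fluorescence, not activating the receptor alone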;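 also: compound read alongside a low EC10 to EC30 dose of BAM8-22 agonist; peak minus trough fluorescence over baseline measured at the second addition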
Each line names hits and unclear results; the compound was inactive in the other large screens; ! = not confirmed by another sample. Hits are enriched below; roughly 3.5% of the tested compounds scored in any of these assays.

O=C(N/N=C/c1cccc2nccnc12)c1ccncc1	RGS4 act -8.31
CC(Oc1ccc([N+](=O)[O-])cc1)C(=O)NCC1CCCO1 (stereo not given)	none
COc1ccc(N(CC(=O)NC2CCCCC2)C(=O)c2ccc(C)s2)cc1OC	none
CO/N=C/NC(=O)C1=NOC(CNc2ncc(C(F)(F)F)cc2Cl)C1 (stereo not given)	none
COc1ccc(C(=O)NC(=S)NNC(=O)Cc2cccs2)cc1	MrgX1 agonist 55
CC(C)Cc1ccc(C(C)C(=O)OCC(=O)c2c[nH]c3ccccc23)cc1 (stereo not given)	RGS4 act -7.3
CC(C)CCc1noc(CN(C)CCC2CCOCC2)n1	none
CC1CN(C)C(C)CC1OC(=O)C(c1ccccc1)c1ccccc1 (stereo not given)	RGS4 act -7.2
C#CCOCCOCCOCCNc1nc(N2CCN(C(=O)CCCCCCCCCCNC(=O)[C@H](CCCCN)n3cc(CCO)nn3)CC2)nc(N2CCN(C(=O)CCCCCCCCCCNC(=O)[C@H](CCCCN)n3cc(C[C@@H](C)CC)nn3)CC2)n1	MrgX1 agonist 83 (no result: RGS4 act, RGS4 block)
COCCn1c(Cc2ccccc2)nnc1SCc1ccc([N+](=O)[O-])cc1	none
Cc1ncsc1CCC(=O)N1CCCC(Nc2ccc(C(C)C)cc2)C1 (stereo not given)	MrgX1 antag -6.6
CCOC(=O)c1cc2sccc2n1Cc1ccccc1	none
OC(CNCCC1C=Nc2ccccc21)Cn1c2ccc(Cl)cc2c2cc(Cl)ccc21 (stereo not given)	RGS4 block 7.4
Cc1cccc(NS(=O)(=O)c2ccc(NC(=O)CN(c3cc([N+](=O)[O-])ccc3C)S(C)(=O)=O)cc2)c1	RGS4 block 6.6
NC(=O)Cn1c(=O)n(Cc2ccccc2)c(=O)c2cccnc21	none
CN(C)c1ccc(C(C(=O)NC2CCCC2)N(Cc2cccnc2)C(=O)c2snc(C(N)=O)c2N)cc1 (stereo not given)	MrgX1 antag -6.4
Cn1cc(/C=C(\C(=O)O)C(C(=O)O)=C2CCCCC2)c2ccccc21	MrgX1 antag -4.8
CCCCCCCC(=O)NNC(=O)Cc1ccccc1	MrgX1 antag -6.9
COc1ccc(CCC(=O)Nc2ccc3c(c2)OCO3)cc1	none
O=C(NC1CCCC1)C(c1cccnc1)N(C(=O)c1csnn1)c1ccccc1Cl (stereo not given)	none
Cc1ccc(C(=O)N/C(=C/c2ccc(-c3ccc([N+](=O)[O-])cc3)o2)C(=O)NCCCN(C)C)cc1	MrgX1 agonist 45
CC1=CC(C)(C)N2C(=O)C3(C(C#N)=C(N)OC4=C3C(=O)CCC4)c3c(C)c(C)cc1c32 (stereo not given)	none
Brc1ccc(C2=Nn3c(nnc3-c3cccnc3)SC2)s1	none
O=C(c1cc(-c2ccccc2Cl)nc2ccccc12)N1CCC1	none
C=CS(=O)(=O)c1sc(Cl)c(N2CCOCC2)c1[N+](=O)[O-]	RGS4 act -10.6 (no result: MrgX1 agonist, MrgX1 antag, MrgX1 allo act)
Nc1c(Cl)ncnc1NCc1ccccc1	none
CCOc1cc(N2CCOCC2)c(OCC)cc1NC(=O)CN1C(=O)NC(C)(C2CC2)C1=O (stereo not given)	MrgX1 antag -4.7
COc1ccc(N/N=C(/C(C)=O)N2CCCc3ccccc32)cc1	RGS4 act -8
O=C1NC(=Nc2ccc(Cl)cc2)/C(=C/c2ccco2)S1	none
Cc1ncc(C[n+]2csc(CCOC(=O)CC34CC5CC(CC(C5)C3)C4)c2C)c(N)n1	none
CCOc1ccc(C(C)=O)cc1N1C(=O)C2C3C=CC(O3)C2C1=O (stereo not given)	MrgX1 agonist 32
COc1cccc(C(=O)C[n+]2ccccc2/C=N/O)c1	RGS4 act -7.4
CCOc1ccc(CCNC(=O)COC(=O)/C=C/c2ccccc2OC)cc1OCC	MrgX1 allo act 16
CN(C)c1ccc(NC(=O)C[n+]2ccccc2)cc1	none
COc1cccc(NC(=O)c2cc3cccc(OC)c3o/c2=N\O)c1	RGS4 block 6.1
Nn1cnc2scc(-c3ccco3)c2c1=O	none
N#C/C(=C\c1ccc(Sc2nc3ccccc3[nH]2)o1)c1ccccc1	MrgX1 antag -4.8
O=C1C(=C2CCCCC2)SC(=S)N1Cc1ccco1	RGS4 act -7.91
CC1=NOC(=O)/C1=C/c1ccc(N(C)C)cc1	MrgX1 agonist 45.7
O=C(N/N=C/c1cc([N+](=O)[O-])ccc1O)C(O)(c1ccccc1)c1ccccc1	MrgX1 allo act 9.37
CCc1ccc(/C=N\NC(=O)c2ccc(Br)o2)s1	MrgX1 antag -4.93
CC(C)C(=O)Nc1ccc(C(=O)NNC(=S)NC(=O)c2ccccc2[N+](=O)[O-])cc1	none
COc1cc(NC(=O)CN(C)CCOc2ccccc2)c(C)cc1[N+](=O)[O-]	none
CCC(C(=O)N1CCCCCC1)n1nc(C)n2c(cc3occc32)c1=O (stereo not given)	none
CC(=O)N(C)c1ccc(NC(=O)Cc2cccs2)cc1	none
O=C(C1CCC(Cn2c(=S)[nH]c3ccccc3c2=O)CC1)N1CCN(c2ccccn2)CC1 (stereo not given)	none
C/C(=N\OC(=O)NC(C)C)c1sc(-c2ccc(Cl)cc2)nc1C	MrgX1 allo act 17
OC[C@H]1O[C@@H](n2cnc3c(NC4CCCC4)nc(Cl)nc32)[C@H](O)[C@@H]1O	none (no result: RGS4 act, RGS4 block)
O=C(/C=C/c1cccs1)NC(=S)NNC(=O)Cc1cccs1	MrgX1 agonist 48
COc1cc2ncc(S(=O)(=O)c3ccccc3)c(N3CCCC(C)C3)c2cc1OC (stereo not given)	RGS4 act -7.3
COc1ccc(-n2c(C)cc(/C=C(\C#N)C(=O)NCc3ccco3)c2C)cc1	MrgX1 antag -4.9
NS(=O)(=O)c1ccc(NC(=S)Nc2cc(Cl)c(Cl)cc2Cl)cc1	none
CC(C)CO/C(=N/S(=O)(=O)c1ccccc1)c1ccccc1	none
COc1ccc(-c2cc(C(F)F)n3ncc(C(=O)Nc4cccc(S(=O)(=O)N5CCOCC5)c4)c3n2)cc1	none
O=C1C=CC(=O)N1CCNc1ncc(C(F)(F)F)cc1Cl	RGS4 act -7.9 (no result: MrgX1 agonist, MrgX1 antag, MrgX1 allo act)
CC(=O)[C@H]1CC[C@H]2[C@@H]3CCC4=CC(=O)CC[C@]4(C)[C@H]3[C@H](O)C[C@]12C	none
COc1ccc(C)cc1Nc1n[n+](-c2ccccc2)c(-c2cc([N+](=O)[O-])cc(OC)c2O)s1	MrgX1 antag -6
CCN(CC)C(=O)CSC(Nc1ccc(F)cc1)=C(C#N)C#N	MrgX1 agonist 44
CCN(CC)CCNC(=O)CCCNC(=O)Cn1cnc2sc(C)c(C)c2c1=O	MrgX1 antag -9.1
CCCCCCCCCC[n+]1cccc2c3ccccc3ccc21	RGS4 act -10 (no result: MrgX1 agonist, MrgX1 antag, MrgX1 allo act)
O=C(NCc1cccc(Cl)c1)c1ccc2c(c1)OCO2	none
CCc1ccccc1NC(=O)CSc1nnc(CNC(=O)c2ccco2)n1C	none
COc1ccc(S(=O)(=O)c2c(N)n(Cc3ccco3)c3nc4ccccc4nc23)cc1	MrgX1 antag -5.51
Cc1nc(C(=O)Nc2cc(Cl)ccc2Cl)nn1-c1cc(OC(C)C)c(Cl)cc1Cl	MrgX1 antag -5.1
N#Cc1nc(-c2ccc(F)cc2)oc1NCc1ccccc1	none
